# ChEMBL document CHEMBL3875231, “From Dynamic Combinatorial Chemistry to in Vivo Evaluation of Reversible and Irreversible Myeloperoxidase Inhibitors” (ACS Med Chem Lett, 2017)
# The source made the active and inactive calls. No cut-off for these calls is given here.
# Legend:
# [1] = biological target: T1, Myeloperoxidase (Homo sapiens) (UniProt P05164); assay: Inhibition of human MPO assessed as rate constant for reduction of PorFe(4)=O to PorFe(4)-OH in presence of H2O2 by stopped-flow method
# T1 sequence (whole entry): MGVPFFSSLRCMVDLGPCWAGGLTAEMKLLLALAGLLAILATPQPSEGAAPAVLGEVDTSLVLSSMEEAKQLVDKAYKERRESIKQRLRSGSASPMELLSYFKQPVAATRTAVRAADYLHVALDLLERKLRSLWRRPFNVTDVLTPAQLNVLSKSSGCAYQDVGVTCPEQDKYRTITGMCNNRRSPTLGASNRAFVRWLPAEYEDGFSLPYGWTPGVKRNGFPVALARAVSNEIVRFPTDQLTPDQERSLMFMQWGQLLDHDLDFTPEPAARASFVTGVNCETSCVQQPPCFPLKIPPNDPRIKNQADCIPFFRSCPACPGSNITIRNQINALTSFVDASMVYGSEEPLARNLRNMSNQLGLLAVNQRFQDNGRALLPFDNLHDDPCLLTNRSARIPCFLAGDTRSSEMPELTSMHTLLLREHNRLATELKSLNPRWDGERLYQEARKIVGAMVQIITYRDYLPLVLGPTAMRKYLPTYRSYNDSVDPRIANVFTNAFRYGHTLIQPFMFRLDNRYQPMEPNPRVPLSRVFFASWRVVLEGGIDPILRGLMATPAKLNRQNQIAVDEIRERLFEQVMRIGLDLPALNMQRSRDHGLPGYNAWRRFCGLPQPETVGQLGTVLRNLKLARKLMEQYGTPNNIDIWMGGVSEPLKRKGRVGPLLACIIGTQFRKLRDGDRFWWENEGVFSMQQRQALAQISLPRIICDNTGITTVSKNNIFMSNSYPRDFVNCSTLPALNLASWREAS
# [2] = biological target: T1, Myeloperoxidase (Homo sapiens); assay: Inhibition of human MPO assessed as residual activity in absence of […]; set-up: concentration or dose not given beside the values
# How it was run: (§1)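 Ligand and MPO were mixed with or without H2O2, then diluted 100-fold, and the residual enzymatic activity was measured. An H2O2-alone mixture served as control.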
# [3] = biological target: T1, Myeloperoxidase (Homo sapiens); assay: Irreversible inhibition of human MPO in presence of H2O2 by stopped-flow method
# Myeloperoxidase [4] = biological target: T2, Myeloperoxidase (Homo sapiens, UniProt P05164); assay: (§2) Inhibition of human MPO
# T2 sequence (P05164 whole entry): T1 sequence (whole entry)
# [5] = biological target: T1, Myeloperoxidase (Homo sapiens); assay: as §2; set-up: concentration or dose not given beside the values; conditions: concentration not given here
# [6] = biological target: T1, Myeloperoxidase (Homo sapiens); assay: Inhibition of human MPO assessed as residual activity in presence of H2O2; set-up: concentration or dose not given beside the values; how it was run: as §1
# [7] = biological target: T1, Myeloperoxidase (Homo sapiens); assay: Reversible inhibition of human MPO assessed as rate constant for reduction of PorFe(4)-OH to ferric MPO in presence of H2O2 by stopped-flow method
# Rattus norvegicus [8] = assay: Ex vivo inhibition of MPO activity in peritoneal exudate of Wistar albino rat model of carrageenan-induced inflammation assessed as reduction in H2O2-dependent oxidation of TMB at 10 mg/kg, iv measured after 24 hrs; type: functional, organism-based
# How it was run: (§3)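 Male Wistar Han rats had inflammation induced by intraperitoneal carrageenan, then received ligand at 10 mg/kg intravenously. Peritoneal liquid was collected. MPO concentration was measured at 24 h, and MPO activity at 24 h and at 48 h after drug administration. Comparators were carrageenan-only rats and reference rats not treated with carrageenan.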
# [9] = biological target: T1, Myeloperoxidase (Homo sapiens); assay: Inhibition of human MPO assessed as soret band formation at 429 nanometer in presence of H2O2 by stopped-flow method
# Rattus norvegicus [10] = assay: Ex vivo inhibition of MPO activity in peritoneal exudate of Wistar albino rat model of carrageenan-induced inflammation assessed as reduction in H2O2-dependent oxidation of TMB at 10 mg/kg, iv measured after 48 hrs; type: functional, organism-based; how it was run: as §3
# Myeloperoxidase [11] = biological target: T2, Myeloperoxidase; assay: Irreversible inhibition of MPO (unknown origin)
# How it was run: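 MPO was preincubated with ligand, with or without H2O2, alongside an H2O2-alone control. The mixture was then diluted 100-fold, residual enzymatic activity was measured, and inactivation was expressed as percent loss of activity.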
# Rattus norvegicus [12] = assay: Anti-inflammatory activity in Wistar albino rat assessed as inhibition of carrageenan-induced MPO release at 10 mg/kg, iv measured after 24 hrs by ELISA; type: functional, organism-based; how it was run: as §3
SMILES,K [1],Activity [2],inhibition [3],IC50 (Myeloperoxidase [4]),inhibition [5],Activity [6],K [7],inhibition (Rattus norvegicus [8]),inhibition [9],inhibition (Rattus norvegicus [10]),IC50 (Myeloperoxidase [11]),inhibition (Rattus norvegicus [12])
COc1cc(/C=N/Nc2nncc3ccccc23)ccc1O,2.8 ×10⁵ /M/s,87%,Active,340 nM,82%,22%,–,–,–,–,–,–
NNc1cccc2ccccc12,–,–,–,–,61%,–,–,–,–,–,–,–
CN(C)c1ccc(/C=N/Nc2nncc3ccccc23)cc1,7.1 ×10⁵ /M/s,93%,–,80 nM,100%,92%,89.3 M⁻¹ s⁻¹,Active,Active,–,–,–
OC/C=N/Nc1nncc2ccccc12,3.3 ×10⁵ /M/s,82%,Active,110 nM,–,18%,–,Active,–,Active,–,–
COc1ccc(/C=N/NC(=O)c2ccncc2)cc1O,–,88%,–,430 nM,91%,87%,–,–,–,–,–,–
COc1cc(/C=N/NC(=O)c2ccncc2)ccc1O [FTIVAZIDE],–,96%,–,460 nM,82%,91%,–,–,–,–,–,–
CN(C)c1ccc(/C=N/Nc2ccc(F)cc2)cc1,–,87%,–,3100 nM,100%,84%,–,–,–,–,–,–
NNC(=O)c1ccncc1 [ISONIAZID],–,98%,–,4700 nM,61%,64%,–,–,–,–,5000 nM,–
CN(C)c1ccc(/C=N/NC(=O)c2ccncc2)cc1 [N'-(4-DIMETHYLAMINOBENZYLIDENE)ISONICOTINOHYDRAZIDE],–,91%,–,1620 nM,100%,93%,–,–,–,–,–,–
O=C(N/N=C/CO)c1ccncc1,–,100%,–,> 5000 nM,–,94%,–,–,–,–,–,–
COc1ccc(/C=N/Nc2ccc(F)cc2)cc1O,–,81%,–,1130 nM,91%,92%,–,–,–,–,–,–
OC/C=N/Nc1ccc(F)cc1,–,107%,–,> 5000 nM,–,97%,–,–,–,–,–,–
Cc1ccc(NN)cc1,–,–,–,–,61%,–,–,–,–,–,–,–
NNc1ccc(F)cc1,–,103%,–,> 5000 nM,61%,98%,–,–,–,–,–,–
NNc1nncc2ccccc12 [HYDRALAZINE],7.1 ×10⁵ /M/s,92%,–,900 nM,61%,19%,–,–,–,–,900 nM,–
COc1cc(/C=N/Nc2ccc(F)cc2)ccc1O,–,89%,–,1200 nM,82%,98%,–,–,–,–,–,–
COc1ccc(/C=N/Nc2nncc3ccccc23)cc1O,–,93%,–,150 nM,91%,25%,–,Active,–,Active,–,Active
